Experimental data from different studies.
Lines come from different studies, so protocols differ.
Target: Serine/threonine-protein kinase VRK2 (VRK2, Homo sapiens, UniProt Q86Y07)

Compound	assay	test system	conditions	endpoint	value
Cn1c2c(c3ccccc31)C(C#N)C(C)(C)NC2=O (centres unmarked)	thermal stability, DSF		10 µM	ΔTm	0.2 °C
O=C(O)[C@H]1[C@H](Cn2nnc3ccccc3c2=O)CC[C@@H]1C(=O)c1ccc(OCCC2CCOCC2)cc1	cell-free assay, competition with immobilised ligand		1 µM	remaining binding	80%
Cc1ccc(Nc2nccc(N(C)c3ccc4c(C)n(C)nc4c3)n2)cc1S(N)(=O)=O	enzyme activity, inhibitor		0.3 µM	inhibition	-16%
Cc1cnc(NC2CCOCC2)nc1-n1cnc(C(=O)NC(CN)c2cc(F)cc(Cl)c2)c1 (centres unmarked)	enzyme activity, inhibitor, radiometric		1 µM	remaining activity	99%
CC(C)(O)[C@H]1CC[C@H](Nc2ccc3ncc(-c4cccc(C(F)(F)F)c4)n3n2)CC1	enzyme activity, inhibitor		1 µM	remaining activity	81.2%
CCN1CCC2(CC1)NC(=O)c1c(c3ccc(Cl)c(Cl)c3n1C)C2C#N (racemic)	thermal stability, DSF		10 µM	ΔTm	0.1 °C
C[C@H](c1ccc(F)cc1)N(Cc1cccc(C(=O)O)c1)C(=O)c1cnc2ccccc2c1	cell-free assay, competition with immobilised ligand		1 µM	remaining binding	100%
CC(C)(C)c1nc2c(s1)c1nc(N)ncc1c1ccc(NS(=O)(=O)c3c(F)cccc3F)c(F)c12	enzyme activity, inhibitor, radiometric		1 µM	remaining activity	116%
CNC(=O)c1cc(Oc2ccc(NC(=O)Nc3ccc(Cl)c(C(F)(F)F)c3)cc2)ccn1	enzyme activity, inhibitor		0.3 µM	inhibition	-15%
COc1ccc2c(c1)O[C@H](c1ccc(OC)c(OC)c1)C[C@@H]2NC(=O)C1(c2ccc3c(c2)OC(F)(F)O3)CC1	cell-free assay, competition with immobilised ligand		1 µM	remaining binding	82%
Cn1c2c(Cl)c(Cl)ccc2c2cc(N)[nH]c(=O)c21	thermal stability, DSF		10 µM	ΔTm	0.3 °C
Cc1ccc(NC(=O)c2ccc(C)c(C(F)(F)F)c2)cc1C#Cc1nn(C2CCC(O)CC2)c2ncnc(N)c12 (centres unmarked)	cell-free assay		10 µM	remaining signal	85%
CC1(C)NC(=O)c2[nH]c3c(Cl)c(Cl)ccc3c2C1C#N (centres unmarked)	thermal stability, DSF		10 µM	ΔTm	-0.1 °C
Cc1cc(-n2nc(Cc3cc(F)cc(C(F)(F)F)c3)nc2C)ccc1C(N)=O	cell-free assay, competition with immobilised ligand		1 µM	remaining binding	100%
CCCOc1ccc(OC)c(F)c1C(=O)c1ccc(C(=O)N[C@@H]2CNC[C@H]2NC(=O)c2ccc3[nH]ncc3c2)cc1	enzyme activity, inhibitor		10 µM	remaining activity	129%
CCN1CCN(Cc2ccc(NC(=O)c3ccc(C)c(Oc4ccnc5[nH]ccc45)c3)cc2C(F)(F)F)CC1	target engagement in cells, inhibitor, chemoproteomics	Huh-7	1 µM	inhibition	-14.2%
CCN(CC)CCNC(=O)c1c(C)[nH]c(/C=C2\C(=O)Nc3ccc(F)cc32)c1C	enzyme activity, inhibitor		0.3 µM	inhibition	-19%
c1ccc(N2CCN(Cc3nc4ccccc4[nH]3)CC2)nc1	binding, competition with immobilised ligand		1 µM	remaining binding	100%
Nc1ncnc2occ(-c3ccc(NC(=O)Nc4cc(C(F)(F)F)ccc4F)cc3)c12	cell-free assay, inhibitor		20 µM	remaining signal	2.4%
Cn1c2c(c3ccc(Cl)c(Cl)c31)C(C#N)C1(CCNCC1)NC2=O (racemic)	thermal stability, DSF		10 µM	ΔTm	0.3 °C
CN(C)C(=O)Cn1cc(-c2nc([C@@](C)(c3ccc(-c4cnc(N)nc4)cc3)C3CC3)no2)cn1	cell-free assay, competition with immobilised ligand		1 µM	remaining binding	92%
Cn1c2c(Cl)c(Cl)ccc2c2cn[nH]c(=O)c21	thermal stability, DSF		10 µM	ΔTm	0 °C
FC(F)(F)c1ccc2c(c1)nc(-c1cccnc1)n2C1CC1	cell-free assay, competition with immobilised ligand		1 µM	remaining binding	100%
